Results of several laboratories.
Compare with care: the assays were run in different laboratories.
Target: Serine/threonine-protein kinase VRK2 (VRK2, Homo sapiens, UniProt Q86Y07)

CC1CCCN1c1nccc(-c2cnn3ncccc23)n1 (centres unmarked) — remaining binding (binding; 1 µM): 100%
O=C(NCC1CCOCC1)c1n[nH]cc1NC(=O)c1c(F)cccc1F — remaining binding (binding, competition with immobilised ligand; 1 µM): 100%
O=C(N1CCS(=O)(=O)CC1)N1C[C@H](c2ccc(OC(F)(F)F)cc2)C[C@H](c2nc(C3CC3)no2)C1 — remaining binding (cell-free assay, competition with immobilised ligand; 1 µM): 90%
CCCNc1nc(C#Cc2ccc(Cl)s2)nc2c1ncn2[C@H]1[C@H](O)[C@H](O)[C@]2(C(=O)NC)C[C@H]12 — remaining binding (binding, competition with immobilised ligand; 10 µM): 31%
c1cnn2ncc(-c3ccnc(N4CCC45COC5)n3)c2c1 — remaining binding (binding; 1 µM): 74%
FC(F)(F)Oc1cccc(-c2cnc3ccc(-c4ccncc4)nn23)c1 — remaining binding (binding, competition with immobilised ligand; 5 µM): 75%
CN([C@@H]1CCc2c(CC(=O)O)c3cc(S(C)(=O)=O)ccc3n2C1)S(=O)(=O)c1ccc(F)cc1 — remaining binding (cell-free assay, competition with immobilised ligand; 1 µM): 94%
O=C(c1ccc(Nc2ncc(Cl)c(-c3ccc(Cl)s3)n2)cc1)N1CCC(N2CCCC2)CC1 — remaining binding (binding, competition with immobilised ligand; 1 µM): 56%
Cc1cnn2ncc(-c3ccnc(N(C)C)n3)c2c1 — remaining binding (binding; 1 µM): 96%
CC(=O)C1=C(C)N(c2cccc(C(F)(F)F)c2)C(=O)N[C@@H]1c1ccc(C#N)nc1 — remaining binding (cell-free assay, competition with immobilised ligand; 1 µM): 77.6%
O=C(NCCCN1CCOCC1)c1ccc(Nc2ncc(Cl)c(-c3ccc(Cl)s3)n2)cc1 — remaining binding (binding, competition with immobilised ligand; 1 µM): 64%
C[C@H]1CCN(c2nccc(-c3cnn4ncccc34)n2)C1 — remaining binding (binding; 1 µM): 81%
CCN1CCN(Cc2ccc(C(=O)Nc3ccc(C)c(Oc4ccc5c(c4)CC(=O)N5)c3)cc2C(F)(F)F)CC1 — remaining binding (binding, competition with immobilised ligand; 1 µM): 100%
Nc1ncc2c(n1)-c1c([nH]c3ccc(C#CC4CC4)cc13)CCCC2 — remaining binding (binding, competition with immobilised ligand; 1 µM): 100%
COc1cnc(Nc2cccc(S(N)(=O)=O)c2)nc1N1CCN(c2ccccc2)C(=O)C1 — remaining binding (binding, competition with immobilised ligand; 1 µM): 89%
C[C@H](c1ccnc(Nc2nc3ccc(-c4cc(N(C)C)ncn4)cc3[nH]2)c1)N1CCN(C(=O)CC(F)(F)F)CC1 — remaining binding (cell-free assay, competition with immobilised ligand; 0.1 µM): 94%
O=C(c1ccc(Nc2ncc(Cl)c(-c3cc4ccccc4s3)n2)cc1)N1CCC(N2CCCC2)CC1 — remaining binding (binding, competition with immobilised ligand; 1 µM): 70%
NS(=O)(=O)c1cc(NC(=O)Cc2ccccc2)ccc1Oc1cccc(Cl)c1 — remaining binding (cell-free assay, competition with immobilised ligand; 1 µM): 100%
CN(C)c1ncc(F)c(-c2cnn3ncccc23)n1 — remaining binding (binding; 1 µM): 100%
Cc1noc([C@H]2C[C@@H](c3ccc(C(F)(F)F)cc3)CN(C(=O)N3CCS(=O)(=O)C3)C2)n1 — remaining binding (cell-free assay, competition with immobilised ligand; 1 µM): 91%
N[C@@H]1CCN(c2nccc(-c3cnn4ncccc34)n2)C1 — remaining binding (binding; 1 µM): 100%
CNC(=O)Nc1ccc2c(c1)[C@@]1(CC2)OC(=O)N(CC(=O)N(Cc2ccc(F)cc2)[C@@H](C)C(F)(F)F)C1=O — remaining binding (cell-free assay, competition with immobilised ligand; 1 µM): 97%
CN(CCCC(F)(F)F)c1nccc(-c2cnn3ncccc23)n1 — remaining binding (binding; 1 µM): 100%
